# In the M2OR odorant receptor database:
# Biological target: T1, OR52D1 (Homo sapiens) (UniProt Q9H346)
# T1 sequence (whole entry): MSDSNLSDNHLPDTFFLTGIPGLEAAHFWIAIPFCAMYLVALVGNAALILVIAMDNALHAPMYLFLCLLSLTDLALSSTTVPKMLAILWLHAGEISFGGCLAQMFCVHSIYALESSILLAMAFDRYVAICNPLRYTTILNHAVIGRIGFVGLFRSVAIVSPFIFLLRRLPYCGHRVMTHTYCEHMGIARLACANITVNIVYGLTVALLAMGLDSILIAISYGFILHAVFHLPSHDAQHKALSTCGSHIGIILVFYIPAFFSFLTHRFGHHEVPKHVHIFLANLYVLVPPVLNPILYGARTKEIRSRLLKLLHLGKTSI
# Conditions: stereoisomer not certain
# In short: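 Whether a receptor–molecule pair is responsive (active) rests on the original authors' judgment that its measured signal was statistically different from baseline. Pairs without that judgment are non-responsive (inactive). Sources used varied assay methods, commonly transient luciferase assays in mammalian cell lines.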
# 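Further: active if original authors judged signal statistically different from baseline.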
row,Compound,odorant receptor agonist call
1,CCCCCCCCCCCC(=O)O,inactive
2,CCCCCCCC(=O)OCC,inactive
3,CC(C)=CCCC(C)CC=O (configuration not stated),inactive
4,CCCCOC(=O)CCC,active
5,CCCCCC=O,inactive
6,CCCCCCC(=O)OCC,active
7,CCCCCC(=O)OC,inactive
8,CCCCC(CC)CO (configuration not stated),inactive
9,CCCCCCCC(=O)OC,inactive
10,CCCCC(O)CCC (configuration not stated),inactive
11,CCCCCCCCCCCCO,inactive
12,Cc1ccc(C(C)C)c(O)c1,inactive
13,CCCCCCCCCCC(C)=O,inactive
14,c1ccc2ncccc2c1,inactive
15,O=c1ccc2ccccc2o1,inactive
16,CCCCCC(O)CC (configuration not stated),inactive
17,CCCC(=O)OCC,active
18,CSC,inactive
19,CCCCCCC(=O)CC,active
20,c1ccc2scnc2c1,active
21,C=C(C)C1CC=C(C)CC1 (configuration not stated),inactive
22,CCCCCCCCC(=O)OC,inactive
23,CCOC(=O)C(C)C,inactive
24,CC(C)=CCCC(C)=CC#N,active
25,CCCCCC1C(=O)CCC1CC(=O)OC (configuration not stated),inactive
26,CCCCCCCCCC(=O)OC,inactive
27,CCC(=O)O,active
